Laboratory results reported in ChEMBL document CHEMBL1129541, “Synthesis and DNA interactions of benzimidazole dications which have activity against opportunistic infections” (J Med Chem, 1996).

What was measured:
[1] = system: Nucleic Acid; experiment: Thermal melting temperature determined for (dG-C)4 at a concentration of 3*10e-6 M base pairs at a ratio of 0.6 compound per base pair; type: nucleic-acid assay
How it was run: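 d(G-C)4 at 3×10^-6 M in duplex, in MES buffer (0.01 M MES, 1×10^-3 M EDTA, pH 6.2) with 0.1 M NaCl. Compound at 0.6 per base pair. The UV absorbance melting curve is recorded in 1 cm quartz cells, with temperature monitored by a thermistor in a reference cuvette.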

[2] = system: Nucleic Acid; experiment: Thermal melting temperature for poly(A).poly(U) at a concentration of 5*10e-5) M base pairs at a ratio of 0.6 compound per base pair; type: nucleic-acid assay
How it was run: (§1)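 Polymers at 5×10^-5 M base pairs in MES buffer (0.01 M MES, 1×10^-3 M EDTA, pH 6.2) with 0.1 M NaCl. Compound at 0.6 per base pair. Samples are in 1 cm reduced-volume quartz cells. UV absorbance melting curves are recorded, with temperature followed by a thermistor in a reference cuvette.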

[3] = system: Nucleic Acid; experiment: Thermal melting temperature determined for poly(dA).poly(dT) at a concentration of 5*10e-5) M base pairs at a ratio of 0.6 compound per base pair; type: nucleic-acid assay; how it was run: as §1
[4] = system: Nucleic Acid; experiment: Binding constant for the sequence d(CGGAATTCGCG)2; parameters: unit not given here
[5] = system: Nucleic Acid; experiment: Thermal melting temperature for (dCGCGAATTCGCG)2 at a concentration of 3*10e-6 M base pairs at a ratio of one compound per oligomer duplex

## N=C(N)c1ccc2nc(Cc3nc4ccc(C(=N)N)cc4[nH]3)[nH]c2c1
[1]
  ΔTm: 0
[2]
  ΔTm: -0.8
[3]
  ΔTm: 4.9
[4]
  K: 930000
[5]
  ΔTm: 2.8

## N=C(N)c1ccc2[nH]c(/C=C/c3nc4cc(C(=N)N)ccc4[nH]3)nc2c1
[1]
  ΔTm: -1.5
[2]
  ΔTm: 0
[3]
  ΔTm: > 26
[4]
  K: 5.3e+08
[5]
  ΔTm: 22.8

## c1cc2[nH]c(Cc3nc4cc(C5=NCCN5)ccc4[nH]3)nc2cc1C1=NCCN1
[1]
  ΔTm: 0
[2]
  ΔTm: -0.6
[3]
  ΔTm: 5.7
[4]
  K: 930000
[5]
  ΔTm: 2.8

## N=C(N)c1ccc2[nH]c(-c3ccc4[nH]c(CCCCc5nc6cc(-c7nc8cc(C(=N)N)ccc8[nH]7)ccc6[nH]5)nc4c3)nc2c1
[1]
  ΔTm: 0
[2]
  ΔTm: 0
[3]
  ΔTm: > 26
[4]
  K: 4.5e+08
[5]
  ΔTm: 22.2

## c1cc2[nH]c(CCc3nc4cc(C5=NCCN5)ccc4[nH]3)nc2cc1C1=NCCN1
[1]
  ΔTm: 0.7
[2]
  ΔTm: 0.9
[3]
  ΔTm: > 26
[4]
  K: 8.8e+07
[5]
  ΔTm: 16.4

## c1cc2[nH]c(-c3ccc4[nH]c(CCCCc5nc6cc(-c7nc8cc(C9=NCCN9)ccc8[nH]7)ccc6[nH]5)nc4c3)nc2cc1C1=NCCN1
[1]
  ΔTm: 0
[2]
  ΔTm: 0
[3]
  ΔTm: > 26
[4]
  K: 3.1e+08
[5]
  ΔTm: 20.8

## N=C(N)c1ccc(-c2cc3ccc(C(=N)N)cc3[nH]2)cc1
[1]
  ΔTm: 2.5
[2]
  ΔTm: 3.9
[3]
  ΔTm: > 26
[4]
  K: 4.5e+08
[5]
  ΔTm: 22.2

## c1cc2[nH]c(CCCCc3nc4cc(C5=NCCN5)ccc4[nH]3)nc2cc1C1=NCCN1
[1]
  ΔTm: 0.5
[2]
  ΔTm: -1.5
[3]
  ΔTm: 25.5
[4]
  K: 5.2e+06
[5]
  ΔTm: 7.1

## N=C(N)c1ccc2[nH]c(CCCCc3nc4cc(C(=N)N)ccc4[nH]3)nc2c1
[1]
  ΔTm: 0.5
[2]
  ΔTm: -0.6
[3]
  ΔTm: 24.4
[4]
  K: 1.3e+07
[5]
  ΔTm: 10

## N=C(N)c1ccc2[nH]c(CCc3nc4cc(C(=N)N)ccc4[nH]3)nc2c1
[1]
  ΔTm: 0.75
[2]
  ΔTm: -1.1
[3]
  ΔTm: > 26
[4]
  K: 7.6e+07
[5]
  ΔTm: 15.9

## c1cc2[nH]c(-c3ccc4[nH]c(CCc5nc6cc(-c7nc8cc(C9=NCCN9)ccc8[nH]7)ccc6[nH]5)nc4c3)nc2cc1C1=NCCN1
[1]
  ΔTm: 0
[2]
  ΔTm: 0
[3]
  ΔTm: > 26
[4]
  K: 2e+09
[5]
  ΔTm: 28.5

## N=C(N)c1ccc(OCCCCCOc2ccc(C(=N)N)cc2)cc1
[1]
  ΔTm: 0
[2]
  ΔTm: 0
[3]
  ΔTm: 12.8
[4]
  K: 2.3e+06
[5]
  ΔTm: 4.8
